Reference: ChEMBL document CHEMBL1153393, “Discovery of N-(4-methoxyphenyl)-N,2-dimethylquinazolin-4-amine, a potent apoptosis inducer and efficacious anticancer agent with high blood brain barrier penetration” (J Med Chem, 2009)
Calls of active or inactive are those of the source. The rule behind the calls is not given here.

What was measured:
SNU-398 [1] = assay: Induction of apoptosis in human SNU398 cells assessed as caspase activation after 24 hrs by HTS assay; assay type: functional, cell-based; settings: SNU-398, 24 h
Procedure, shortened: (§1)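 Cell-based caspase HTS assay. Cells plated with various concentrations and incubated 24 h at 37 °C, then given fluorogenic caspase substrate N-(Ac-DEVD)-N'-ethoxycarbonyl-R110. EC50 reported as mean ± SEM of three or more experiments.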

HCT-116 [2] = assay: Induction of apoptosis in human HCT116 cells assessed as caspase activation after 24 hrs by HTS assay; assay type: functional, cell-based; settings: HCT-116, 24 h; procedure, shortened: as §1
T47D [3] = assay: Induction of apoptosis in human T47D cells assessed as caspase activation after 24 hrs by HTS assay; assay type: functional, cell-based; procedure, shortened: as §1
[4] = Ratio of AUC (0 to infinity) in C57BL/6 mouse brain to AUC (0 to infinity) in C57BL/6 mouse plasma at 2.5 mg/kg, iv; assay type: ADME, organism-based; set-up: dose 2.5 mg/kg, route intravenous; settings: read-out: Ratio AUC
Procedure, shortened: (§2)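 Mice given a single iv dose of 2.5 mg/kg. Plasma from blood samples and homogenized whole brain collected over time and analyzed by LC-MS/MS. Brain/plasma ratio is taken from the AUCs of the concentration-time curves.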

[5] = Drug level in rhesus monkey cerebrospinal fluid; assay type: ADME, tissue-based, Macaca mulatta; settings: in vivo
SNU-398 [6] = assay: Growth inhibition of human SNU398 cells after 48 hrs by celltiter assay; assay type: functional; settings: SNU-398, 48 h
Procedure, shortened: (§3)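 Cells ATCC-sourced, in 96-well format, exposed to serial concentrations for 48 h. Survival quantitated by CellTiter-Glo luminescence. GI50 reported as mean ± SEM of three or more experiments.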

MX1 [7] = assay: Antitumor activity against human MX1 cells xenografted in Crl:Nu/Nu-nuBR mouse assessed as tumor growth inhibition at 5 mg/kg, iv administered once weekly for 3 weeks; assay type: functional, organism-based; set-up: dose 5 mg/kg
Jurkat [8] = assay: Induction of apoptosis in human Jurkat cells assessed as sub-diploid DNA content at 10 nM after 18 hrs by flow cytometry in presence of caspase inhibitor MX-1013; assay type: functional
Brain = assay: AUC (0 to infinity) in C57BL/6 mouse brain at 2.5 mg/kg, iv; assay type: ADME, organism-based; set-up: time infinity, dose 2.5 mg/kg, route intravenous; settings: in vivo; procedure, shortened: as §2
T47D [9] = assay: Induction of apoptosis in human T47D cells assessed as G1 phase DNA content at 5 nM after 48 hrs by using propidium iodide staining by flow cytometry; assay type: functional
Procedure, shortened: (§4)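 T47D cells treated with 5 nM for 24 or 48 h, then stained with propidium iodide. DNA content analysed by flow cytometry, with cells scored in G1, G2/M and subdiploid (sub-G1) populations against untreated control.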

T47D [10] = assay: Induction of apoptosis in human T47D cells assessed as G1 phase DNA content at 5 nM after 24 hrs by using propidium iodide staining by flow cytometry; assay type: functional; procedure, shortened: as §4
Plasma = assay: AUC (0 to infinity) in C57BL/6 mouse plasma at 2.5 mg/kg, iv; assay type: ADME, organism-based; set-up: time infinity, dose 2.5 mg/kg, route intravenous; settings: in vivo; procedure, shortened: as §2
HCT-116 [11] = assay: Growth inhibition of human HCT116 cells after 48 hrs by celltiter assay; assay type: functional; settings: HCT-116, 48 h; procedure, shortened: as §3
T47D [12] = assay: Induction of apoptosis in human T47D cells assessed as sub-diploid DNA content at 5 nM after 48 hrs by using propidium iodide staining by flow cytometry; assay type: functional; procedure, shortened: as §4
T47D [13] = assay: Induction of apoptosis in human T47D cells assessed as G2/M DNA content at 5 nM after 24 hrs by using propidium iodide staining by flow cytometry; assay type: functional; procedure, shortened: as §4
T47D [14] = assay: Induction of apoptosis in human T47D cells assessed as S phase DNA content at 5 nM after 24 hrs by using propidium iodide staining by flow cytometry; assay type: functional; procedure, shortened: as §4
T47D [15] = assay: Induction of apoptosis in human T47D cells assessed as subdiploid DNA content at 5 nM after 48 hrs by using propidium iodide staining by flow cytometry
T47D [16] = assay: Induction of apoptosis in human T47D cells assessed as S phase DNA content at 5 nM after 48 hrs by using propidium iodide staining by flow cytometry; assay type: functional; procedure, shortened: as §4
T47D [17] = assay: Growth inhibition of human T47D cells after 48 hrs by celltiter assay; assay type: functional; procedure, shortened: as §3
T47D [18] = assay: Induction of apoptosis in human T47D cells assessed as sub-diploid DNA content at 5 nM after 24 hrs by using propidium iodide staining by flow cytometry; assay type: functional; procedure, shortened: as §4
MX1 [19] = assay: Antitumor activity against human MX1 cells xenografted in Crl:Nu/Nu-nuBR mouse assessed as tumor growth inhibition at 10 mg/kg, iv administered once weekly for 3 weeks; assay type: functional, organism-based; set-up: dose 10 mg/kg
MX1 [20] = assay: Antitumor activity against human MX1 cells xenografted in Crl:Nu/Nu-nuBR mouse assessed as tumor growth inhibition at 7.5 mg/kg, iv administered once weekly for 3 weeks; assay type: functional, organism-based; set-up: dose 7.5 mg/kg
Jurkat [21] = assay: Induction of apoptosis in human Jurkat cells assessed as sub-diploid DNA content at 10 nM after 18 hrs by flow cytometry; assay type: functional
[22] = Drug level in rhesus monkey cerebrospinal fluid at 7.5 mg/kg, iv after 24 hrs; assay type: ADME, organism-based, Macaca mulatta; set-up: dose 7.5 mg/kg, route intravenous; settings: in vivo

EC50 (SNU-398 [1]) | EC50 (HCT-116 [2]) | EC50 (T47D [3]) | SMILES | other results
10 nM | 9 nM | 9 nM | COc1ccc(N(C)c2nc(N(C)C(C)=O)nc3ccccc23)cc1 | 
 | 19 nM | 16 nM | Cc1nc(N(C)c2ccc(N(C)C)cc2)c2ccccc2n1 | 
170 nM | 250 nM | 180 nM | Cc1nc(N(C)c2ccc(N)cc2)c2ccccc2n1 | Kp [4]: 0.9
49 nM | 75 nM | 53 nM | COc1cnc(N(C)c2nc(C)nc3ccccc23)cn1 | Kp [4]: 1.9
2 nM | 2 nM | 2 nM | COc1ccc(N(C)c2nc(Cl)nc3ccccc23)cc1 | 
 |  |  | Cc1ccc(NC(=O)c2ccc(CN3CCN(C)CC3)cc2)cc1Nc1nccc(-c2cccnc2)n1 [IMATINIB] | Drug uptake [5]: 5%
2000 nM | 2600 nM | 1800 nM | COc1ccc(N(C)c2nc(CN(C)C)nc3ccccc23)cc1 | 
20 nM | 36 nM | 23 nM | COc1ccc(N(C)c2nc(NN)nc3ccccc23)cc1 | 
2 nM | 4 nM | 2 nM | COc1ccc(N(C)c2nc(CO)nc3ccccc23)cc1 | 
270 nM | 460 nM | 290 nM | COc1ccc(N(C)c2nc(NC/C=C(\C)CCC=C(C)C)nc3ccccc23)cc1 | 
 |  |  | COc1ccc(N(C)c2nc(C)nc3ccccc23)cn1 | Kp [4]: 5.8
620 nM | 1300 nM | 740 nM | Cc1nc(N(C)c2ccc([N+](=O)[O-])cc2)c2ccccc2n1 | 
18 nM | 44 nM | 16 nM | COc1ccc(N(C)c2nc(C)nc3ccccc23)nc1 | 
5 nM | 9 nM | 8 nM | CNc1nc(N(C)c2ccc(OC)cc2)c2ccccc2n1 | 
13 nM | 14 nM | 10 nM | COc1ccc(N(C)c2nc(C)nc3ccccc23)cc1OC | 
 | 130 nM | 86 nM | Cc1nc(N(C)c2ccc(O)cc2)c2ccccc2n1 | 

EC50 (SNU-398 [1]) | EC50 (HCT-116 [2]) | EC50 (T47D [3]) | SMILES | other results
4 nM | 4 nM | 4 nM | COc1ccc(N(C)c2nc(C)nc3ccccc23)c(F)c1 | 
20 nM | 33 nM | 15 nM | Cc1nc(N(C)c2ccc(N(C)C)nc2)c2ccccc2n1 | 
 | 3 nM | 3 nM | CSc1ccc(N(C)c2nc(C)nc3ccccc23)cc1 | 
 | 11 nM | 9 nM | Cc1nc(N(C)c2ccc(OC(F)F)cc2)c2ccccc2n1 | 
2 nM | 3 nM |  | COc1ccc(N(C)c2nc(C)nc3ccccc23)cc1 [VERUBULIN] | GI50 (SNU-398 [6]): 3 nM; Activity (MX1 [7]): Active; Activity (Jurkat [8]): 11%; AUC (Brain): 11459 ng/mL; Activity (T47D [9]): 14%; Activity (T47D [10]): 15%; AUC (Plasma): 686 ng/mL; GI50 (HCT-116 [11]): 6 nM; Activity (T47D [12]): 34%; Activity (T47D [13]): 58%; Activity (T47D [14]): 10%; Activity (T47D [15]): 34%; Activity (T47D [16]): 16%; GI50 (T47D [17]): 6 nM; Kp [4]: 16; Activity (T47D [18]): 15%; Activity (MX1 [19]): Active; Activity (MX1 [20]): Active; Activity (Jurkat [21]): 68%
2 nM | 2 nM | 2 nM | COc1ccc(N(C)c2nc(C)nc3ccccc23)cc1F | 
 | 26 nM | 31 nM | CCc1ccc(N(C)c2nc(C)nc3ccccc23)cc1 | 
390 nM | 630 nM | 420 nM | Cc1nc(N(C)c2ccc(F)cc2)c2ccccc2n1 | 
 | 48 nM | 48 nM | COc1ccc(N(C)c2nc(CCl)nc3ccccc23)cc1 | 
1 nM | 2 nM | 2 nM | COc1ccc(N(C)c2nc(CF)nc3ccccc23)cc1 | 
66 nM | 83 nM | 59 nM | CC(=O)Nc1ccc(N(C)c2nc(C)nc3ccccc23)cc1 | Kp [4]: 0.74
11 nM | 12 nM | 11 nM | Cc1nc(N(C)c2ccc(N=[N+]=[N-])cc2)c2ccccc2n1 | 
 |  |  | COc1ccc(S(=O)(=O)Nc2cccnc2Nc2ccc(O)cc2)cc1 [ABT-751] | Drug uptake [22]: 1.1%
33 nM | 43 nM | 15 nM | COc1ccc(N(C)c2nc(N(C)C)nc3ccccc23)cc1 | Kp [4]: 4
4 nM | 4 nM | 4 nM | CCOc1ccc(N(C)c2nc(C)nc3ccccc23)cc1 | 
